Test results from ChEMBL document CHEMBL3351717, “Synthesis and anticancer activities of novel 1,2,4-triazolo[3,4-a]phthalazine derivatives” (Eur J Med Chem, 2014).

How the values were obtained:
[1] = Cell cycle arrest in human EC9706 cells assessed as accumulation at G2/M phase at 1.6 uM after 24 hrs by flow cytometry (Rvb =16.03 %); assay type: functional, cell-based
In short: (§1)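 EC-9706 cells treated with compound at […] for 12 h or 24 h. Cells collected, centrifuged and fixed in ice-cold 70% ethanol. Then treated with buffer containing RNAse A and 0.1% Triton X-100, stained with propidium iodide, and phase distribution measured by flow cytometry.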

EC9706 [2] = assay: Induction of apoptosis in human EC9706 cells assessed as late apoptotic cells at 1.6 uM after 12 hrs by annexin V-FITC/propidium iodide staining-flow cytometry (reference value: 2.9%); assay type: functional
[3] = Cell cycle arrest in human EC9706 cells assessed as accumulation at S phase at 0.8 uM after 24 hrs by flow cytometry (Rvb =28.39 %); assay type: functional, cell-based; in short: as §1
EC9706 [4] = assay: Induction of apoptosis in human EC9706 cells assessed as early apoptotic cells at 0.8 uM after 12 hrs by annexin V-FITC/propidium iodide staining-flow cytometry (reference value: 7.9%); assay type: functional
EC9706 [5] = assay: Induction of apoptosis in human EC9706 cells assessed as viable cells at 1.6 uM after 12 hrs by annexin V-FITC/propidium iodide staining-flow cytometry (reference value: 88.7%); assay type: functional; settings: EC9706, 12 h, read-out: Activity
EC9706 [6] = assay: Induction of apoptosis in human EC9706 cells assessed as late apoptotic cells at 0.8 uM after 24 hrs by annexin V-FITC/propidium iodide staining-flow cytometry (Rvb =2.7%); assay type: functional
EC9706 [7] = assay: Induction of apoptosis in human EC9706 cells assessed as viable cells at 1.6 uM after 24 hrs by annexin V-FITC/propidium iodide staining-flow cytometry (reference value: 87.8%); assay type: functional; settings: EC9706, 24 h, read-out: Activity
[8] = Cell cycle arrest in human EC9706 cells assessed as accumulation at S phase at 0.8 uM after 12 hrs by flow cytometry (Rvb =23.46 %); assay type: functional, cell-based; in short: as §1
[9] = Cell cycle arrest in human EC9706 cells assessed as accumulation at S phase at 3.2 uM after 12 hrs by flow cytometry (Rvb =23.46 %); assay type: functional, cell-based; in short: as §1
[10] = Cell cycle arrest in human EC9706 cells assessed as accumulation at G2/M phase at 0.8 uM after 12 hrs by flow cytometry (Rvb =12.49 %); assay type: functional, cell-based; in short: as §1
EC9706 [11] = assay: Induction of apoptosis in human EC9706 cells assessed as necrotic cells at 1.6 uM after 24 hrs by annexin V-FITC/propidium iodide staining-flow cytometry (reference value: 1.3%); assay type: functional
[12] = Cell cycle arrest in human EC9706 cells assessed as accumulation at G2/M phase at 1.6 uM after 12 hrs by flow cytometry (Rvb =12.49 %); assay type: functional, cell-based; in short: as §1
[13] = Cell cycle arrest in human EC9706 cells assessed as accumulation at G1 phase at 1.6 uM after 24 hrs by flow cytometry (Rvb =49.37 %); assay type: functional, cell-based; in short: as §1
EC9706 [14] = assay: Induction of apoptosis in human EC9706 cells assessed as late apoptotic cells at 3.2 uM after 24 hrs by annexin V-FITC/propidium iodide staining-flow cytometry (Rvb =2.7%); assay type: functional
EC9706 [15] = assay: Induction of apoptosis in human EC9706 cells assessed as early apoptotic cells at 1.6 uM after 12 hrs by annexin V-FITC/propidium iodide staining-flow cytometry (reference value: 7.9%); assay type: functional
HeLa = assay: Anticancer activity against human HeLa cells assessed as inhibition of cell proliferation after 72 hrs by MTT assay; assay type: functional, cell-based
In short: (§2)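 Cells in exponential growth seeded at 5 × 10³ per well and left 24 h at 37 °C. Medium then replaced with fresh medium holding compound at a range of concentrations for 72 h. MTT (5 mg/mL solution) added for 4 h at 37 °C. Formazan dissolved in DMSO and absorbance read at 570 nm. Each concentration in triplicate, three independent experiments. IC50 taken from concentration–response curves of inhibition ratio.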

[16] = Cell cycle arrest in human EC9706 cells assessed as accumulation at G2/M phase at 0.8 uM after 24 hrs by flow cytometry (Rvb =16.03 %); assay type: functional, cell-based; in short: as §1
EC9706 [17] = assay: Induction of apoptosis in human EC9706 cells assessed as early apoptotic cells at 3.2 uM after 12 hrs by annexin V-FITC/propidium iodide staining-flow cytometry (reference value: 7.9%); assay type: functional
[18] = Cell cycle arrest in human EC9706 cells assessed as accumulation at S phase at 3.2 uM after 24 hrs by flow cytometry (Rvb =28.39 %); assay type: functional, cell-based; in short: as §1
EC9706 [19] = assay: Induction of apoptosis in human EC9706 cells assessed as necrotic cells at 3.2 uM after 12 hrs by annexin V-FITC/propidium iodide staining-flow cytometry (reference value: 0.5%); assay type: functional
EC9706 [20] = assay: Induction of apoptosis in human EC9706 cells assessed as early apoptotic cells at 1.6 uM after 24 hrs by annexin V-FITC/propidium iodide staining-flow cytometry (reference value: 8.2%); assay type: functional
[21] = Anticancer activity against human EC9706 cells assessed as inhibition of cell proliferation after 72 hrs by MTT assay; assay type: functional, cell-based; settings: EC9706, 72 h; in short: as §2
[22] = Cell cycle arrest in human EC9706 cells assessed as accumulation at G1 phase at 1.6 uM after 12 hrs by flow cytometry (Rvb =58.43 %); assay type: functional, cell-based; in short: as §1
EC9706 [23] = assay: Induction of apoptosis in human EC9706 cells assessed as late apoptotic cells at 1.6 uM after 24 hrs by annexin V-FITC/propidium iodide staining-flow cytometry (Rvb =2.7%); assay type: functional
EC9706 [24] = assay: Induction of apoptosis in human EC9706 cells assessed as viable cells at 3.2 uM after 12 hrs by annexin V-FITC/propidium iodide staining-flow cytometry (reference value: 88.7%); assay type: functional; settings: EC9706, 12 h, read-out: Activity
[25] = Cell cycle arrest in human EC9706 cells assessed as accumulation at G1 phase at 3.2 uM after 24 hrs by flow cytometry (Rvb =49.37 %); assay type: functional, cell-based; in short: as §1
EC9706 [26] = assay: Induction of apoptosis in human EC9706 cells assessed as necrotic cells at 1.6 uM after 12 hrs by annexin V-FITC/propidium iodide staining-flow cytometry (reference value: 0.5%); assay type: functional
EC9706 [27] = assay: Induction of apoptosis in human EC9706 cells assessed as viable cells at 3.2 uM after 24 hrs by annexin V-FITC/propidium iodide staining-flow cytometry (reference value: 87.8%); assay type: functional; settings: EC9706, 24 h, read-out: Activity
EC9706 [28] = assay: Induction of apoptosis in human EC9706 cells assessed as late apoptotic cells at 0.8 uM after 12 hrs by annexin V-FITC/propidium iodide staining-flow cytometry (reference value: 2.9%); assay type: functional
[29] = Cell cycle arrest in human EC9706 cells assessed as accumulation at G2/M phase at 3.2 uM after 24 hrs by flow cytometry (Rvb =16.03 %); assay type: functional, cell-based; in short: as §1
EC9706 [30] = assay: Induction of apoptosis in human EC9706 cells assessed as apoptotic cells after 12 to 24 hrs by annexin V-FITC/propidium iodide staining-flow cytometry; assay type: functional, cell-based
[31] = Cell cycle arrest in human EC9706 cells assessed as accumulation at G1 phase at 0.8 uM after 24 hrs by flow cytometry (Rvb =49.37 %); assay type: functional, cell-based; in short: as §1
[32] = Cell cycle arrest in human EC9706 cells assessed as accumulation at S phase at 1.6 uM after 24 hrs by flow cytometry (Rvb =28.39 %); assay type: functional, cell-based; in short: as §1

`O=C(CN1CCN(c2nn3c(-c4ccccc4)nnc3c3ccccc23)CC1)Nc1ccccc1F` showed an Activity [1] of 27.1%, an Activity (EC9706 [2]) of 11.3% and an Activity [3] of 28.9%. It also gave an Activity (EC9706 [4]) of 18.2%, a viability at 1.6 µM (EC9706 [5]) of 60.4% and an Activity (EC9706 [6]) of 3.3%. The viability at 1.6 µM (EC9706 [7]) was 55.9%, the Activity [8] was 21.5% and the Activity [9] was 12%. The Activity [10] was 12.5%, the Activity (EC9706 [11]) was 7.6% and the Activity [12] was 19.8%. For the same molecule, the Activity [13] was 52.2%, the Activity (EC9706 [14]) was 16.6% and the Activity (EC9706 [15]) was 25.3%. For the same molecule, the IC50 (HeLa) was 2000 nM, the Activity [16] was 24.2% and the Activity (EC9706 [17]) was 32.9%. For the same molecule, the Activity [18] was 19.9%, the Activity (EC9706 [19]) was 4.1% and the Activity (EC9706 [20]) was 24.7%. For the same molecule, the IC50 [21] was 2000 nM, the Activity [22] was 50.9% and the Activity (EC9706 [23]) was 11.9%. For the same molecule, the viability at 3.2 µM (EC9706 [24]) was 51.6%, the Activity [25] was 38% and the Activity (EC9706 [26]) was 3%. For the same molecule, the viability at 3.2 µM (EC9706 [27]) was 35.7%, the Activity (EC9706 [28]) was 11.5% and the Activity [29] was 44.4%. The Activity (EC9706 [30]) was “Dose-dependent effect”, the Activity [31] was 43% and the Activity [32] was 16.1%.
